Measurements: ChEMBL document CHEMBL6177935, “Design and synthesis of novel multi-target tetrabromophthalimides as CBS and Topo-II inhibitors and DNA intercalators” (RSC Med Chem, 2024)
pIC50: −log10 of the molar value. In brackets after ≈: the same amount, converted by molar mass. Activity calls are given as the source filed them. The rule behind the calls is not given here.

Tests used:
DNA topoisomerase 2-beta [1] = molecular target: T1, DNA topoisomerase 2-beta (Homo sapiens, UniProt Q02880); assay: Inhibition of human topoisomerase IIB-mediated DNA fragmentation
T1 sequence (Q02880 whole entry, the tested form may be a part): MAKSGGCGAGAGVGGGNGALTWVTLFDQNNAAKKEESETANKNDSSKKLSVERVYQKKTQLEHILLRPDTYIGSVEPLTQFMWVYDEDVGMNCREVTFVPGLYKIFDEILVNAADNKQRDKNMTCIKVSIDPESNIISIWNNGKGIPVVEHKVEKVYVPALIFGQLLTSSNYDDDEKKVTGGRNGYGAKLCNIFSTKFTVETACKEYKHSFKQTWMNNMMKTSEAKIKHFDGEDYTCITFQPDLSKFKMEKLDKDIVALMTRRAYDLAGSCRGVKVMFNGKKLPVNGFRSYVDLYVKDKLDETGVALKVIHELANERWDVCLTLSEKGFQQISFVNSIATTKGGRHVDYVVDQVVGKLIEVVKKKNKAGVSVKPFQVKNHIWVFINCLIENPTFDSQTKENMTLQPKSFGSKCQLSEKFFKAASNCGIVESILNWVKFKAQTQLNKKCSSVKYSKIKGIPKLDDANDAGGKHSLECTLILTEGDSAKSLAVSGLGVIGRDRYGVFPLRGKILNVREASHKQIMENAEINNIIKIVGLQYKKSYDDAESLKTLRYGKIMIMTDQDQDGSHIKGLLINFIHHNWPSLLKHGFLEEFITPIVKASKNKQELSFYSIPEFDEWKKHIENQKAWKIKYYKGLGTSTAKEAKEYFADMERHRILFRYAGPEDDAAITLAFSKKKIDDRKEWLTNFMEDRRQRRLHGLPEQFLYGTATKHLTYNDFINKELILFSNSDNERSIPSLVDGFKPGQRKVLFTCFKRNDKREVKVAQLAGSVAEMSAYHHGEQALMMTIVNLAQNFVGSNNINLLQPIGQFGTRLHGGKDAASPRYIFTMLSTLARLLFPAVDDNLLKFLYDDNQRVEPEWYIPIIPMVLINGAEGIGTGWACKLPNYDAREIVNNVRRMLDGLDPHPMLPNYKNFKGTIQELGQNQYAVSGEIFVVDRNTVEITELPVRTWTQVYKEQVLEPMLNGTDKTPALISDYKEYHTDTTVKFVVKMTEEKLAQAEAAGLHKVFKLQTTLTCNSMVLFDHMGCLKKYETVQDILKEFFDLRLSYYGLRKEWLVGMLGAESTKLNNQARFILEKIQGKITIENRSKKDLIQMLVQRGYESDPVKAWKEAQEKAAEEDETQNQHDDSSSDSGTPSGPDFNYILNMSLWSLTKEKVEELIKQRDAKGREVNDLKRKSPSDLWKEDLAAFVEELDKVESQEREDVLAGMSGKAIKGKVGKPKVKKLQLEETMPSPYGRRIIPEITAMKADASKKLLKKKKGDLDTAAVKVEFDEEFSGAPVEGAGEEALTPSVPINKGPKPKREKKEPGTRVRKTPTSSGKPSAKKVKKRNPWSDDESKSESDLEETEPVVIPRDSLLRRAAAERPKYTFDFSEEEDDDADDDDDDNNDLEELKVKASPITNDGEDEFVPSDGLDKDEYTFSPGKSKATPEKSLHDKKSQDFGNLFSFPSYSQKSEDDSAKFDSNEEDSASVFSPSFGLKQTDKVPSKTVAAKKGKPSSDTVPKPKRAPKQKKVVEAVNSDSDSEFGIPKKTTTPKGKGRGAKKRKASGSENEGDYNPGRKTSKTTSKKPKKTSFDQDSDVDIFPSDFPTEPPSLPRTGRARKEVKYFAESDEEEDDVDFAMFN

PC-3 [2] = assay: Growth inhibition of human PC-3 cells at 100 ug/ml measured after 48 hrs by SRB assay relative to control; assay type: functional; settings: dose 100.0 µg/ml, pooled result: one value given for 15 cell lines, strains, targets or settings
Method in brief: (§1)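 SRB screen on fifteen human cancer lines. Cells seeded at 3×10^3 per well and left 24 h to attach. A single concentration of 100 µg/mL was tested in triplicate wells for 48 h, with 1% v/v DMSO as vehicle control. Cells fixed in 20% TCA, stained with 0.4% SRB and read at 570 nm. Survival fraction = OD treated/OD control.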

HeLa [3] = assay: Growth inhibition of human HeLa cells at 100 ug/ml measured after 48 hrs by SRB assay relative to control; assay type: functional; settings: dose 100.0 µg/ml, pooled result: one value given for 15 cell lines, strains, targets or settings; method in brief: as §1
HN = assay: Growth inhibition of human HN cells at 100 ug/ml measured after 48 hrs by SRB assay relative to control; assay type: functional; settings: dose 100.0 µg/ml, pooled result: one value given for 15 cell lines, strains, targets or settings; method in brief: as §1
A-431 [4] = assay: Growth inhibition of human A-431 cells at 100 ug/ml measured after 48 hrs by SRB assay relative to control; assay type: functional; settings: dose 100.0 µg/ml, pooled result: one value given for 15 cell lines, strains, targets or settings; method in brief: as §1
MDA-MB-468 [5] = assay: Induction of apoptosis in human MDA-MB-468 cells assessed as down regulation of MMP9 expression measured after 1 hr by ELISA relative to control; assay type: functional
Method in brief: (§2)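 Sandwich ELISA with wells precoated with capture antibody. Samples and standards (7-point curve) incubated 1 h at 37 °C, then biotin detection antibody 1 h at 37 °C, then avidin-HRP 30 min at 37 °C, with washes between steps. TMB added for 10-20 min at 37 °C in the dark, stopped with sulphuric acid and read at 450 nm. Duplicate readings averaged and zero standard subtracted.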

MDA-MB-468 [6] = assay: Cell cycle analysis in human MDA-MB-468 cells assessed as accumulation of cells at S phase at 3.1 uM measured after 48 hrs by propidium iodide staining based flow cytometry (reference value: 15.3%); assay type: functional
Method in brief: (§3)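 MDA-MB-468 cells, 2 x 10^5 per well in medium with 10% FBS, grown 24 h at 37 °C, 5% CO₂. Then exposed to 3.1 μM in 1% v/v DMSO for 48 h, washed in cold PBS and fixed in ice-cold 70% ethanol. Stained with PI for 15 min at 37 °C and read by flow cytometry.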

MDA-MB-468 [7] = assay: Induction of apoptosis in human MDA-MB-468 cells assessed as down regulation of BCL-2 expression measured after 1 hr by ELISA relative to control; assay type: functional; method in brief: as §2
A549 = assay: Growth inhibition of human A549 cells at 100 ug/ml measured after 48 hrs by SRB assay relative to control; assay type: functional; settings: dose 100.0 µg/ml, pooled result: one value given for 15 cell lines, strains, targets or settings; method in brief: as §1
MDA-MB-468 [8] = assay: Growth inhibition of human MDA-MB-468 cells at 100 ug/ml measured after 48 hrs by SRB assay relative to control; assay type: functional; settings: dose 100.0 µg/ml, pooled result: one value given for 15 cell lines, strains, targets or settings; method in brief: as §1
A-431 [9] = assay: Growth inhibition of human A-431 cells measured after 48 hrs by SRB assay; assay type: functional, cell-based
Method in brief: (§4)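 SRB assay. Cells seeded at 3×10^3 per well and attached 24 h, then exposed for 48 h to 12.5, 25, 50 and 62.5 µg/mL in triplicate wells, with 1% v/v DMSO vehicle. Cells fixed in 20% TCA, stained with 0.4% SRB and read at 570 nm. Survival fraction = OD treated/OD control, and IC50 taken from a sigmoidal dose-response fit.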

MDA-MB-468 [10] = assay: Induction of apoptosis in human MDA-MB-468 cells assessed as upregulation of caspase-9 expression measured after 1 hr by ELISA relative to control; assay type: functional; method in brief: as §2
Tubulin = assay: Inhibition of [3H]-colchicine binding to biotinylated-tubulin (unknown origin) measured after 45 mins by scintillation counting analysis; assay type: protein-complex assay, Homo sapiens
Method in brief: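 Scintillation proximity assay run at 37 °C. Incubated 45 min at 37 °C, then the plate was read and percent inhibition calculated from raw counts.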

MCF7 = assay: Growth inhibition of human MCF7 cells at 100 ug/ml measured after 48 hrs by SRB assay relative to control; assay type: functional; settings: dose 100.0 µg/ml, pooled result: one value given for 15 cell lines, strains, targets or settings; method in brief: as §1
Caco-2 = assay: Growth inhibition of human Caco-2 cells at 100 ug/ml measured after 48 hrs by SRB assay relative to control; assay type: functional; settings: dose 100.0 µg/ml, pooled result: one value given for 15 cell lines, strains, targets or settings; method in brief: as §1
DNA topoisomerase 2-beta [11] = molecular target: T1, DNA topoisomerase 2-beta; assay: Inhibition of human topoisomerase IIB by sandwich ELISA
MDA-MB-468 [12] = assay: Cell cycle analysis in human MDA-MB-468 cells assessed as accumulation of cells at G0-G1 phase at 3.1 uM measured after 48 hrs by propidium iodide staining based flow cytometry (reference value: 84.43%); assay type: functional; method in brief: as §3
MDA-MB-468 [13] = assay: Induction of apoptosis in human MDA-MB-468 cells assessed as down regulation of MMP2 expression measured after 1 hr by ELISA relative to control; assay type: functional; method in brief: as §2
FaDu [14] = assay: Growth inhibition of human FaDu cells measured after 48 hrs by SRB assay; assay type: functional, cell-based; method in brief: as §4
MDA-MB-468 [15] = assay: Induction of apoptosis in human MDA-MB-468 cells assessed as upregulation of p53 expression measured after 1 hr by ELISA relative to control; assay type: functional; method in brief: as §2
MDA-MB-468 [16] = assay: Growth inhibition of human MDA-MB-468 cells measured after 48 hrs by SRB assay; assay type: functional, cell-based; settings: MDA-MB-468, 48 h; method in brief: as §4
A-375 = assay: Growth inhibition of human A-375 cells at 100 ug/ml measured after 48 hrs by SRB assay relative to control; assay type: functional; settings: dose 100.0 µg/ml, pooled result: one value given for 15 cell lines, strains, targets or settings; method in brief: as §1
HEp-2 = assay: Growth inhibition of human HEp-2 cells at 100 ug/ml measured after 48 hrs by SRB assay relative to control; assay type: functional; settings: dose 100.0 µg/ml, pooled result: one value given for 15 cell lines, strains, targets or settings; method in brief: as §1
MDA-MB-468 [17] = assay: Induction of apoptosis in human MDA-MB-468 cells assessed as upregulation of caspase-7 expression measured after 1 hr by ELISA relative to control; assay type: functional; method in brief: as §2
MDA-MB-468 [18] = assay: Cell cycle analysis in human MDA-MB-468 cells assessed as accumulation of cells at G2-M phase at 3.1 uM measured after 48 hrs by propidium iodide staining based flow cytometry (reference value: 0.27%); assay type: functional; method in brief: as §3
HCT-116 = assay: Growth inhibition of human HCT-116 cells at 100 ug/ml measured after 48 hrs by SRB assay relative to control; assay type: functional; settings: dose 100.0 µg/ml, pooled result: one value given for 15 cell lines, strains, targets or settings; method in brief: as §1
HeLa [19] = assay: Growth inhibition of human HeLa cells measured after 48 hrs by SRB assay; assay type: functional, cell-based; method in brief: as §4
FaDu [20] = assay: Growth inhibition of human FaDu cells at 100 ug/ml measured after 48 hrs by SRB assay relative to control; assay type: functional; settings: dose 100.0 µg/ml, pooled result: one value given for 15 cell lines, strains, targets or settings; method in brief: as §1
MDA-MB-468 [21] = assay: Induction of apoptosis in human MDA-MB-468 cells assessed as upregulation of Bax expression measured after 1 hr by ELISA relative to control; assay type: functional; method in brief: as §2
HepG2 = assay: Growth inhibition of human HepG2 cells at 100 ug/ml measured after 48 hrs by SRB assay relative to control; assay type: functional; settings: dose 100.0 µg/ml, pooled result: one value given for 15 cell lines, strains, targets or settings; method in brief: as §1
NCI-H1299 = assay: Growth inhibition of human NCI-H1299 cells at 100 ug/ml measured after 48 hrs by SRB assay relative to control; assay type: functional; settings: dose 100.0 µg/ml, pooled result: one value given for 15 cell lines, strains, targets or settings; method in brief: as §1
MDA-MB-468 [22] = assay: Induction of apoptosis in human MDA-MB-468 cells assessed as upregulation of caspase-3 expression measured after 1 hr by ELISA relative to control; assay type: functional; method in brief: as §2
PC-3 [23] = assay: Growth inhibition of human PC-3 cells measured after 48 hrs by SRB assay; assay type: functional, cell-based; method in brief: as §4
HNO 97 cell line = assay: Growth inhibition of human HNO 97 cells at 100 ug/ml measured after 48 hrs by SRB assay relative to control; assay type: functional; settings: dose 100.0 µg/ml, pooled result: one value given for 15 cell lines, strains, targets or settings; method in brief: as §1
MDA-MB-468 [24] = assay: Induction of apoptosis in human MDA-MB-468 cells assessed as upregulation of caspase-8 expression measured after 1 hr by ELISA relative to control; assay type: functional; method in brief: as §2

Cc1nnc(S)n(N2C(=O)c3c(Br)c(Br)c(Br)c(Br)c3C2=O)c1=O
inhibition (DNA topoisomerase 2-beta [1]): Active
growth inhibition (GI) (PC-3 [2]): Active
growth inhibition (GI) (HeLa [3]): Active
growth inhibition (GI) (HN): Active
growth inhibition (GI) (A-431 [4]): Active
fold change (FC) (MDA-MB-468 [5]): 2.29
Activity (MDA-MB-468 [6]): 9.04%
fold change (FC) (MDA-MB-468 [7]): 1.81
growth inhibition (GI) (A549): Active
growth inhibition (GI) (MDA-MB-468 [8]): Active
growth inhibition (GI) (A-431 [9]): Active
fold change (FC) (MDA-MB-468 [10]): 3.72
pIC50 (Tubulin): 5.50
growth inhibition (GI) (MCF7): Active
growth inhibition (GI) (Caco-2): Active
pIC50 (DNA topoisomerase 2-beta [11]): 4.58
Activity (MDA-MB-468 [12]): 88.67%
fold change (FC) (MDA-MB-468 [13]): 1.9
growth inhibition (GI) (FaDu [14]): Active
fold change (FC) (MDA-MB-468 [15]): 3.61
IC50 (MDA-MB-468 [16]): 6.7 µg/mL (≈ 11.1 µM)
growth inhibition (GI) (A-375): Active
growth inhibition (GI) (HEp-2): Active
fold change (FC) (MDA-MB-468 [17]): 2.44
Activity (MDA-MB-468 [18]): 2.29%
growth inhibition (GI) (HCT-116): Active
growth inhibition (GI) (HeLa [19]): Active
growth inhibition (GI) (FaDu [20]): Active
fold change (FC) (MDA-MB-468 [21]): 2.44
growth inhibition (GI) (HepG2): Active
growth inhibition (GI) (NCI-H1299): Active
fold change (FC) (MDA-MB-468 [22]): 3.42
growth inhibition (GI) (PC-3 [23]): Active
growth inhibition (GI) (HNO 97 cell line): Active
fold change (FC) (MDA-MB-468 [24]): 2.33
